≈ marks a conversion by molar mass, not a printed value.

Results on seven compounds are retold here after ChEMBL document CHEMBL3994579, “Synthesis and antibacterial activity of novel 3-O-descladinosylazithromycin derivatives” (2017).

What all share (assay type): functional
The subject of test [1] is Streptococcus pyogenes. The experiment in a line: Antibacterial activity against erythromycin-resistant Streptococcus pyogenes R1 clinical isolate by broth microdilution method. In general terms: In broth dilution the organism is exposed to a series of concentrations in liquid medium.
In test [2] the test system is Streptococcus pneumoniae. The experiment in a line: Antibacterial activity against erythromycin-resistant Streptococcus pneumoniae AB11 expressing ermB/mefA genes by broth microdilution method. The method in brief: (§1)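 Broth microdilution per NCCL recommendation, read as minimal inhibitory concentration, run alongside azithromycin and clarithromycin references. Strains: S. pneumoniae B1 (erythromycin-resistant, ermB), A22072 (erythromycin-resistant, mefA), AB11 (erythromycin-resistant, erm and mef); S. aureus ATCC29213 ([…]); S. epidermidis clinical isolate (penicillin-resistant, not characterized).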

For test [3], the system named is Pseudomonas aeruginosa. The experiment in a line: Antibacterial activity against penicillin-susceptible Pseudomonas aeruginosa ATCC 27853 by broth microdilution method. The method in brief: (§2)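 MICs were determined in vitro by broth microdilution following the NCCL-recommended method. Azithromycin and clarithromycin were run alongside as reference antibiotics on the same strain panel.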

Test [4] deals with Staphylococcus epidermidis. The experiment in a line: Antibacterial activity against penicillin-resistant Staphylococcus epidermidis clinical isolate by broth microdilution method. The gist of the method: as §1
Test [5] concerns Streptococcus pneumoniae. The experiment in a line: Antibacterial activity against erythromycin-resistant Streptococcus pneumoniae B1 expressing ermB gene by broth microdilution method. The method in brief:
as §1

For test [6], the system named is Staphylococcus aureus. The experiment in a line: Antibacterial activity against erythromycin-susceptible Staphylococcus aureus ATCC 25923 by broth microdilution method. The gist of the method:
as §2

In test [7] the test system is Streptococcus pneumoniae. The experiment in a line: Antibacterial activity against erythromycin-resistant Streptococcus pneumoniae A22072 expressing mefA gene by broth microdilution method. The gist of the method: as §1
The subject of test [8] is Escherichia coli. The experiment in a line: Antibacterial activity against penicillin-susceptible Escherichia coli ATCC 25922 by broth microdilution method. The gist of the method: as §2
Test [9] deals with Streptococcus pyogenes. The experiment in a line: Antibacterial activity against erythromycin-susceptible Streptococcus pyogenes clinical isolate by broth microdilution method. The gist of the method: as §2
The test system of test [10] is Bacillus subtilis. The experiment in a line: Antibacterial activity against erythromycin/penicillin-susceptible Bacillus subtilis ATCC 9372 by broth microdilution method. The gist of the method:
as §2

Test [11] relates to Staphylococcus aureus. The experiment in a line: Antibacterial activity against […] Staphylococcus aureus ATCC 29213 by broth microdilution method. The gist of the method:
as §1

Take `CC[C@H]1OC(=O)[C@H](C)[C@@H](O)[C@H](C)[C@@H](O[C@@H]2O[C@H](C)C[C@H](N(C)C)[C@H]2OC(=O)Nc2cccc(Cl)c2)[C@](C)(O)C[C@@H](C)CN(C)[C@H](C)[C@H]2OC(=O)O[C@@]21C`: the MIC in test [1] stood at 64 µg/mL (≈ 83.1 µM); in test [2], 32 µg/mL (≈ 41.5 µM); in test [3] it was 64 µg/mL (≈ 83.1 µM); in [4], 32 µg/mL (≈ 41.5 µM); in test [5], 64 µg/mL (≈ 83.1 µM); in test [6] it was 16 µg/mL (≈ 20.8 µM). The minimum inhibitory concentration (MIC) is 8 µg/mL (≈ 10.4 µM) in test [7]; 32 µg/mL (≈ 41.5 µM) in [8]; 1 µg/mL (≈ 1.3 µM) in [9]; 8 µg/mL (≈ 10.4 µM) in [10]; 128 µg/mL (≈ 166 µM) in test [11].
Turning to `CC[C@H]1OC(=O)[C@H](C)[C@@H](O)[C@H](C)[C@@H](O[C@@H]2O[C@H](C)C[C@H](N(C)C)[C@H]2OC(=O)Nc2ccccc2C)[C@](C)(O)C[C@@H](C)CN(C)[C@H](C)[C@H]2OC(=O)O[C@@]21C`, the MIC in test [1] was found to be 64 µg/mL (≈ 85.3 µM); in [2], 4 µg/mL (≈ 5.33 µM); in test [3] it was 64 µg/mL (≈ 85.3 µM); in [4], 16 µg/mL (≈ 21.3 µM); in test [5], 64 µg/mL (≈ 85.3 µM); in test [6] it was 4 µg/mL (≈ 5.33 µM). For the same compound, the MIC in [7] is 2 µg/mL (≈ 2.67 µM); in [8] it was 64 µg/mL (≈ 85.3 µM); in test [9] it was 0.5 µg/mL (≈ 0.667 µM); in test [10], 4 µg/mL (≈ 5.33 µM); in test [11], 32 µg/mL (≈ 42.7 µM).
Regarding `CC[C@H]1OC(=O)[C@H](C)[C@@H](OC(=O)n2ccnc2)[C@H](C)[C@@H](O[C@@H]2O[C@H](C)C[C@H](N(C)C)[C@H]2OC(C)=O)[C@](C)(O)C[C@@H](C)CN(C)[C@H](C)[C@H]2OC(=O)O[C@@]21C`, the minimal inhibitory concentration (MIC) in test [1] amounted to 56 µg/mL (≈ 74.4 µM); in test [2] it was 256 µg/mL (≈ 340 µM); in test [3], 128 µg/mL (≈ 170 µM); in test [4], 128 µg/mL (≈ 170 µM); in test [5], 256 µg/mL (≈ 340 µM); in [6] it was 128 µg/mL (≈ 170 µM). Also, the minimum inhibitory concentration (MIC) worked out at 16 µg/mL (≈ 21.3 µM) in test [7]; 32 µg/mL (≈ 42.5 µM) in test [8]; 8 µg/mL (≈ 10.6 µM) in [9]; 128 µg/mL (≈ 170 µM) in [10]; 128 µg/mL (≈ 170 µM) in [11].
Take `CC[C@H]1OC(=O)[C@H](C)[C@@H](O)[C@H](C)[C@@H](O[C@@H]2O[C@H](C)C[C@H](N(C)C)[C@H]2OC(=O)Nc2ccc(F)cc2)[C@](C)(O)C[C@@H](C)CN(C)[C@H](C)[C@H]2OC(=O)O[C@@]21C`: the MIC was determined as 64 µg/mL (≈ 84.9 µM) in [1]; 8 µg/mL (≈ 10.6 µM) in test [2]; 128 µg/mL (≈ 170 µM) in test [3]; 64 µg/mL (≈ 84.9 µM) in test [4]; 64 µg/mL (≈ 84.9 µM) in test [5]; 16 µg/mL (≈ 21.2 µM) in test [6]. Also, the MIC stood at 4 µg/mL (≈ 5.31 µM) in [7]; 128 µg/mL (≈ 170 µM) in test [8]; 1 µg/mL (≈ 1.33 µM) in [9]; 64 µg/mL (≈ 84.9 µM) in [10]; 128 µg/mL (≈ 170 µM) in test [11].
On to `CC[C@H]1OC(=O)[C@H](C)[C@@H](OC(=O)Nc2ccccc2C)[C@H](C)[C@@H](O[C@@H]2O[C@H](C)C[C@H](N(C)C)[C@H]2OC(C)=O)[C@](C)(O)C[C@@H](C)CN(C)[C@H](C)[C@H]2OC(=O)O[C@@]21C`, for which the MIC amounted to 256 µg/mL (≈ 323 µM) in test [1]; 16 µg/mL (≈ 20.2 µM) in test [2]; 64 µg/mL (≈ 80.8 µM) in [3]; 128 µg/mL (≈ 162 µM) in test [4]; 256 µg/mL (≈ 323 µM) in [5]; 16 µg/mL (≈ 20.2 µM) in test [6]. Also, the MIC in [7] was 8 µg/mL (≈ 10.1 µM); in test [8], 64 µg/mL (≈ 80.8 µM); in test [9], 1 µg/mL (≈ 1.26 µM); in test [10], 8 µg/mL (≈ 10.1 µM); in [11] it was 64 µg/mL (≈ 80.8 µM).
Take `CC[C@H]1OC(=O)[C@H](C)[C@@H](O)[C@H](C)[C@@H](O[C@@H]2O[C@H](C)C[C@H](N(C)C)[C@H]2OC(=O)Nc2cccc(C)c2)[C@](C)(O)C[C@@H](C)CN(C)[C@H](C)[C@H]2OC(=O)O[C@@]21C`: the minimum inhibitory concentration (MIC) is 64 µg/mL (≈ 85.3 µM) in test [1]; 64 µg/mL (≈ 85.3 µM) in test [2]; 128 µg/mL (≈ 171 µM) in test [3]; 32 µg/mL (≈ 42.7 µM) in test [4]; 128 µg/mL (≈ 171 µM) in test [5]; 32 µg/mL (≈ 42.7 µM) in test [6]. The MIC amounted to 128 µg/mL (≈ 171 µM) in [7]; 64 µg/mL (≈ 85.3 µM) in test [8]; 1 µg/mL (≈ 1.33 µM) in [9]; 32 µg/mL (≈ 42.7 µM) in [10]; 128 µg/mL (≈ 171 µM) in test [11].
In the case of `CCCCc1ccc(NC(=O)O[C@H]2[C@H](O[C@@H]3[C@@H](C)[C@H](O)[C@@H](C)C(=O)O[C@H](CC)[C@@]4(C)OC(=O)O[C@@H]4[C@@H](C)N(C)C[C@H](C)C[C@@]3(C)O)O[C@H](C)C[C@@H]2N(C)C)cc1`, the minimal inhibitory concentration (MIC) in [1] came out at 64 µg/mL (≈ 80.8 µM); in test [2] it was 32 µg/mL (≈ 40.4 µM); in test [3], 128 µg/mL (≈ 162 µM); in [4] it was 64 µg/mL (≈ 80.8 µM); in test [5], 256 µg/mL (≈ 323 µM); in [6], 32 µg/mL (≈ 40.4 µM). The MIC in test [7] was found to be 64 µg/mL (≈ 80.8 µM); in [8] it was 128 µg/mL (≈ 162 µM); in [9], 8 µg/mL (≈ 10.1 µM); in test [10], 128 µg/mL (≈ 162 µM); in [11], 128 µg/mL (≈ 162 µM).

By MIC is commonly meant the smallest concentration in the dilution series that meets the test's criterion for growth inhibition.
